From ChEMBL document CHEMBL3124806, “Imidazopyridine-fused [1,3]-diazepinones: synthesis and antiproliferative activity” (Eur J Med Chem, 2014)

Assays:
Assay type in all cases: functional
MDA-MB-468 = test: Cytotoxicity against human MDA-MB-468 cells assessed as cell growth at 10 uM after 48 hrs by SRB assay relative to untreated control; conditions: MDA-MB-468, 48 h, read-out: Activity
Outline: (§1)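 NCI-60 one-dose screen: each agent added at 10 µM, cultures incubated 48 h. Endpoint by sulforhodamine B protein-binding dye read spectrophotometrically; growth expressed as percent of untreated control cells.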

T47D = test: Cytotoxicity against human T47D cells assessed as cell growth at 10 uM after 48 hrs by SRB assay relative to untreated control; conditions: read-out: Activity
Outline: (§2)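 NCI-60 single-dose screen. Compounds were added to the cultures at 10 μM and incubated for 48 h. The end point was sulforhodamine B protein staining read spectrophotometrically. Growth is reported as percent of untreated control cells.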

[1] = Cytotoxicity against human Hs578T cells assessed as cell growth at 10 uM after 48 hrs by SRB assay relative to untreated control; conditions: Hs-578T, read-out: Activity
Outline: (§3)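 NCI-60 panel screen at a single concentration of 10 μM with 48 h incubation. Cell density measured by sulforhodamine B protein-binding dye and read spectrophotometrically. Growth expressed as percent of untreated control cells.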

MDA-MB-231 = test: Cytotoxicity against human MDA-MB-231 cells assessed as cell growth at 10 uM after 48 hrs by SRB assay relative to untreated control; conditions: MDA-MB-231, 48 h, read-out: Activity; outline: as §1
MCF7 = test: Cytotoxicity against human MCF7 cells assessed as cell growth at 10 uM after 48 hrs by SRB assay relative to untreated control; conditions: MCF7, 48 h, read-out: Activity; outline: as §3
TK-10 = test: Cytotoxicity against human TK10 cells assessed as cell growth at 10 uM after 48 hrs by SRB assay relative to untreated control; conditions: TK-10, 48 h, read-out: Activity; outline: as §2
CAKI-1 = test: Cytotoxicity against human Caki1 cells assessed as cell growth at 10 uM after 48 hrs by SRB assay relative to untreated control; conditions: CAKI-1, 48 h, read-out: Activity; outline: as §3
ACHN = test: Cytotoxicity against human ACHN cells assessed as cell growth at 10 uM after 48 hrs by SRB assay relative to untreated control; conditions: read-out: Activity; outline: as §3
SK-OV-3 = test: Cytotoxicity against human SKOV3 cells assessed as cell growth at 10 uM after 48 hrs by SRB assay relative to untreated control; conditions: SK-OV-3, 48 h, read-out: Activity; outline: as §2
OVCAR-8 = test: Cytotoxicity against human OVCAR8 cells assessed as cell growth at 10 uM after 48 hrs by SRB assay relative to untreated control; conditions: OVCAR-8, 48 h, read-out: Activity; outline: as §1
IGROV-1 = test: Cytotoxicity against human IGROV1 cells assessed as cell growth at 10 uM after 48 hrs by SRB assay relative to untreated control; conditions: IGROV-1, 48 h, read-out: Activity; outline: as §3
UACC-62 = test: Cytotoxicity against human UACC62 cells assessed as cell growth at 10 uM after 48 hrs by SRB assay relative to untreated control; conditions: UACC-62, 48 h, read-out: Activity; outline: as §2
SK-MEL-5 = test: Cytotoxicity against human SK-MEL-5 cells assessed as cell growth at 10 uM after 48 hrs by SRB assay relative to untreated control; conditions: SK-MEL-5, 48 h, read-out: Activity; outline: as §2
SK-MEL-2 = test: Cytotoxicity against human SK-MEL-2 cells assessed as cell growth at 10 uM after 48 hrs by SRB assay relative to untreated control; conditions: SK-MEL-2, 48 h, read-out: Activity; outline: as §1
SNB-75 = test: Cytotoxicity against human SNB75 cells assessed as cell growth at 10 uM after 48 hrs by SRB assay relative to untreated control; conditions: SNB-75, 48 h, read-out: Activity; outline: as §2
SNB-19 = test: Cytotoxicity against human SNB19 cells assessed as cell growth at 10 uM after 48 hrs by SRB assay relative to untreated control; conditions: SNB-19, 48 h, read-out: Activity; outline: as §2
SF-539 = test: Cytotoxicity against human SF539 cells assessed as cell growth at 10 uM after 48 hrs by SRB assay relative to untreated control; conditions: SF-539, 48 h, read-out: Activity; outline: as §1
HT-29 = test: Cytotoxicity against human HT-29 cells assessed as cell growth at 10 uM after 48 hrs by SRB assay relative to untreated control; conditions: HT-29, 48 h, read-out: Activity; outline: as §3
HCT-116 = test: Cytotoxicity against human HCT116 cells assessed as cell growth at 10 uM after 48 hrs by SRB assay relative to untreated control; conditions: HCT-116, 48 h, read-out: Activity; outline: as §3
COLO 205 = test: Cytotoxicity against human COLO205 cells assessed as cell growth at 10 uM after 48 hrs by SRB assay relative to untreated control; conditions: COLO 205, 48 h, read-out: Activity; outline: as §3
NCI-H322M = test: Cytotoxicity against human NCI-H322M cells assessed as cell growth at 10 uM after 48 hrs by SRB assay relative to untreated control; conditions: read-out: Activity; outline: as §1
NCI-H23 = test: Cytotoxicity against human NCI-H23 cells assessed as cell growth at 10 uM after 48 hrs by SRB assay relative to untreated control; conditions: NCI-H23, 48 h, read-out: Activity; outline: as §1
A549 = test: Cytotoxicity against human A549 cells assessed as cell growth at 10 uM after 48 hrs by SRB assay relative to untreated control; conditions: A549, 48 h, read-out: Activity; outline: as §3
RPMI-8226 = test: Cytotoxicity against human RPMI8226 cells assessed as cell growth at 10 uM after 48 hrs by SRB assay relative to untreated control; conditions: RPMI-8226, 48 h, read-out: Activity; outline: as §1
MOLT-4 = test: Cytotoxicity against human MOLT4 cells assessed as cell growth at 10 uM after 48 hrs by SRB assay relative to untreated control; conditions: MOLT-4, 48 h, read-out: Activity; outline: as §1
CCRF-CEM = test: Cytotoxicity against human CCRF-CEM cells assessed as cell growth at 10 uM after 48 hrs by SRB assay relative to untreated control; conditions: read-out: Activity; outline: as §3
HL-60(TB) = test: Cytotoxicity against human HL-60(TB) cells assessed as cell growth at 10 uM after 48 hrs by SRB assay relative to untreated control; conditions: HL-60, 48 h, read-out: Activity
Outline: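 NCI-60 human tumour cell line panel; a single 10 µM concentration was added to the cultures and incubated 48 h. Endpoint was sulforhodamine B protein-binding dye read spectrophotometrically, with growth reported as percent of untreated control cells.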

Row | SMILES | growth at 10 µM (MDA-MB-468) [%] | growth at 10 µM (T47D) [%] | growth at 10 µM [1] [%] | growth at 10 µM (MDA-MB-231) [%] | growth at 10 µM (MCF7) [%] | growth at 10 µM (TK-10) [%] | growth at 10 µM (CAKI-1) [%] | growth at 10 µM (ACHN) [%] | growth at 10 µM (SK-OV-3) [%] | growth at 10 µM (OVCAR-8) [%] | growth at 10 µM (IGROV-1) [%] | growth at 10 µM (UACC-62) [%] | growth at 10 µM (SK-MEL-5) [%] | growth at 10 µM (SK-MEL-2) [%] | growth at 10 µM (SNB-75) [%] | growth at 10 µM (SNB-19) [%] | growth at 10 µM (SF-539) [%] | growth at 10 µM (HT-29) [%] | growth at 10 µM (HCT-116) [%] | growth at 10 µM (COLO 205) [%] | also measured
1 | COc1ccc(C2=Nc3nc4ccccn4c3C(=O)[C@H](Cc3ccccc3)N2)cc1 | 98.5 | 98.8 | 96.4 | 121 | 90.1 | 133 | 87.7 | 101 | 110 | 91.4 | 107 | 99.5 | 104 | 106 | 77.5 | 103 | 97.2 | 117 | 88 | 127 | growth at 10 µM (NCI-H322M): 106%; growth at 10 µM (NCI-H23): 92%; growth at 10 µM (A549): 109%; growth at 10 µM (RPMI-8226): 98.1%; growth at 10 µM (MOLT-4): 113%; growth at 10 µM (CCRF-CEM): 99.4%
2 | Cc1ccccc1C1=Nc2nc3ccccn3c2C(=O)[C@H](Cc2ccccc2)N1 | 104 | 104 | 102 | 104 | 84.9 | 138 | 88.8 | 94.5 | 111 | 92.8 | 108 | 103 | 103 | 115 | 70.8 | 109 | 99.4 | 115 | 86.9 | 107 | growth at 10 µM (NCI-H322M): 106%; growth at 10 µM (NCI-H23): 95.3%; growth at 10 µM (A549): 91.7%; growth at 10 µM (RPMI-8226): 98.4%; growth at 10 µM (MOLT-4): 111%; growth at 10 µM (HL-60(TB)): 125%; growth at 10 µM (CCRF-CEM): 105%
3 | O=C1Nc2nc3ccccn3c2C(=O)[C@H](Cc2ccccc2)N1 | 98.4 | 103 | 102 | 106 | 95.7 | 99.8 | 96.2 | 97 | 112 | 95.8 | 109 | 104 | 97.2 | 113 | 79.1 | 103 | 95.9 | 106 | 92.3 | 126 | growth at 10 µM (NCI-H322M): 103%; growth at 10 µM (NCI-H23): 101%; growth at 10 µM (A549): 98.6%; growth at 10 µM (RPMI-8226): 105%; growth at 10 µM (MOLT-4): 110%; growth at 10 µM (HL-60(TB)): 116%; growth at 10 µM (CCRF-CEM): 113%
4 | Cc1ccc(C2=Nc3nc4ccccn4c3C(=O)[C@H](Cc3ccccc3)N2)cc1 | 84.5 | 96.5 | 96.2 | 93.7 | 76.2 | 135 | 76.8 | 92.1 | 109 | 92.9 | 89.1 | 93.2 | 86.5 | 105 | 80.2 | 96.4 | 98.8 | 114 | 94.3 | 113 | growth at 10 µM (NCI-H322M): 104%; growth at 10 µM (NCI-H23): 82.5%; growth at 10 µM (A549): 94.9%; growth at 10 µM (RPMI-8226): 107%; growth at 10 µM (MOLT-4): 92.8%; growth at 10 µM (HL-60(TB)): 116%; growth at 10 µM (CCRF-CEM): 103%
5 | O=C1c2c(nc3ccccn23)NC(=O)N2CCC[C@@H]12 | 93.5 | 92.8 | 94.6 | 118 | 99.9 | 99.6 | 97.9 | 101 | 99.7 | 94.2 | 109 | 104 | 99.5 | 107 | 96.5 | 104 | 91.7 | 106 | 89 | 123 | growth at 10 µM (NCI-H322M): 106%; growth at 10 µM (NCI-H23): 98.5%; growth at 10 µM (A549): 98%; growth at 10 µM (RPMI-8226): 103%; growth at 10 µM (MOLT-4): 120%; growth at 10 µM (CCRF-CEM): 102%
6 | Cc1ccc(C2=Nc3nc4ccccn4c3C(=O)[C@@H]3CCCN23)cc1 | 94.8 | 89.8 | 94 | 93.8 | 89 | 110 | 91.8 | 93.9 | 106 | 98.1 | 99.7 | 101 | 92.5 | 105 | 90 | 92.2 | 92.5 | 101 | 94 | 94.4 | growth at 10 µM (NCI-H322M): 104%; growth at 10 µM (NCI-H23): 92%; growth at 10 µM (A549): 92.7%; growth at 10 µM (RPMI-8226): 105%; growth at 10 µM (MOLT-4): 92.4%; growth at 10 µM (HL-60(TB)): 125%; growth at 10 µM (CCRF-CEM): 50.2%
7 | O=C1c2c(nc3ccccn23)N=C(c2ccccc2)N2CCC[C@@H]12 | 101 | 93.6 | 96.7 | 94.6 | 93 | 124 | 95.4 | 97.9 | 103 | 98.7 | 114 | 107 | 94.7 | 114 | 88.3 | 103 | 89.8 | 114 | 97.8 | 99.3 | growth at 10 µM (NCI-H322M): 106%; growth at 10 µM (NCI-H23): 97.8%; growth at 10 µM (A549): 96.3%; growth at 10 µM (RPMI-8226): 96.5%; growth at 10 µM (MOLT-4): 111%; growth at 10 µM (HL-60(TB)): 129%; growth at 10 µM (CCRF-CEM): 104%
